Measurements from ChEMBL document CHEMBL4622886, “Leucinostatins from Ophiocordyceps spp. and Purpureocillium spp. Demonstrate Selective Antiproliferative Effects in Cells Representing the Luminal Androgen Receptor Subtype of Triple Negative Breast Cancer” (2020).
Active and inactive are the calls of the source. No cut-off for these calls is given here. Numbered stars: 1 amine (or outer) side, 2 acyl side, 3 side chain; on linkers, the order of the positions; unused ones are H or OH. Square brackets hold non-standard residues; d marks the D form. Peptide text beside a SMILES is read from it. * marks the point of attachment. X1 = CCC(=O)C[C@@H](O)C[C@@H](C)C[C@H](N[*:1])C(=O)[*:2]; Hexenoyl(2E,4S-Me) = CC[C@H](C)/C=C/C(=O)*; Leu(3R-OH) = CC(C)[C@@H](O)[C@H](N)C(=O)O; Pro(4S-Me) = C[C@@H]1CN[C@H](C(=O)O)C1; NH((S)CH(CH3)CH2NHMe) = CNC[C@H](C)N*; Aib = CC(C)(N)C(=O)O; βAla = NCCC(=O)O

Key:
mTORC1 (Homo sapiens) [1] = target: T1, mTORC1 (Homo sapiens) (UniProt P42345+Q8N122+Q9BVC4); test: Inhibition of mTORC1 signalling in human MDA-MB-231 cells assessed as induction of AKT phosphorylation at S473 residue at 100 nM measured within 18 hrs by immunoblot analysis relative to control; assay type: cell-based
How it was run: (§1)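 Cells were exposed to 100 nM compound or DMSO for 2, 6 or 18 h, then scraped and lysed with PMSF, Na3VO4 and protease inhibitors. Lysate (10 μg protein) ran on 10% Bis-Tris SDS-PAGE and went to PVDF. Blots were probed 1:1000 for phospho and total AKT (S473), S6K (T389), RPS6 (S235/236) and 4E-BP1 (T37/46), plus GAPDH. IRDye secondaries; infrared imaging; two independent experiments.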

mTORC1 (Homo sapiens) [2] = target: T1, mTORC1 (Homo sapiens); test: Inhibition of mTORC1 signalling in human MDA-MB-231 cells assessed as reduction in ribosomal protein S6 kinase phosphorylation at T389 residue at 100 nM measured after 2 to 18 hrs by immunoblot analysis relative to control; assay type: cell-based; how it was run: as §1
MDA-MB-453 [3] = test: Antiproliferative activity against human MDA-MB-453 cells at 1 to 100 nM incubated for 48 hrs by sulforhodamine B assay; assay type: functional, cell-based
How it was run: (§2)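 IMEM with 5% FBS and 0.3% gentamicin; cells used within 4 months of thaw. After seeding at set densities and adhering, cells got compound or DMSO vehicle for 48 h, then were fixed and SRB-stained, with A560 read. GI50 (50% proliferation inhibition vs vehicle) came from non-linear regression of concentration-response curves; three independent experiments, each in triplicate.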

SUM185PE [4] = test: Antiproliferative activity against human SUM185PE cells at 1 to 100 nM incubated for 48 hrs by sulforhodamine B assay; assay type: functional, cell-based; how it was run: as §2
HCC1937 [5] = test: Antiproliferative activity against human HCC1937 cells up to 100 nM incubated for 48 hrs by sulforhodamine B assay; assay type: functional, cell-based
How it was run: (§3)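 Cells (RPMI-1640 with 5% FBS, 0.5% gentamicin; used within 4 months of thaw) were seeded at set densities, allowed to adhere, then treated 48 h with compound or DMSO vehicle. Cells were fixed and SRB-stained, with absorbance read at 560 nm. GI50 vs vehicle was taken by non-linear regression; three independent experiments, each in triplicate.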

HCC1806 [6] = test: Antiproliferative activity against human HCC1806 cells up to 100 nM incubated for 48 hrs by sulforhodamine B assay; assay type: functional, cell-based; how it was run: as §3
BT-549 [7] = test: Antiproliferative activity against human BT549 cells up to 100 nM incubated for 48 hrs by sulforhodamine B assay; assay type: functional, cell-based; how it was run: as §3
MDA-MB-231 [8] = test: Antiproliferative activity against human MDA-MB-231 cells up to 100 nM incubated for 48 hrs by sulforhodamine B assay; assay type: functional, cell-based; how it was run: as §2
HCC1937 [9] = test: Antiproliferative activity against human HCC1937 cells at >1 uM incubated for 48 hrs by sulforhodamine B assay; assay type: functional, cell-based; how it was run: as §3
MDA-MB-453 [10] = test: Antiproliferative activity against human MDA-MB-453 cells at > 1 uM incubated for 48 hrs by sulforhodamine B assay; assay type: functional, cell-based; how it was run: as §2
HCC1806 [11] = test: Antiproliferative activity against human HCC1806 cells at >1 uM incubated for 48 hrs by sulforhodamine B assay; assay type: functional, cell-based; how it was run: as §3
MDA-MB-231 [12] = test: Antiproliferative activity against human MDA-MB-231 cells at > 1 uM incubated for 48 hrs by sulforhodamine B assay; assay type: functional, cell-based; how it was run: as §2
BT-549 [13] = test: Antiproliferative activity against human BT549 cells at >1 uM incubated for 48 hrs by sulforhodamine B assay; assay type: functional, cell-based; how it was run: as §3
mTORC1 (Homo sapiens) [14] = target: T1, mTORC1 (Homo sapiens); test: Inhibition of mTORC1 signalling in human MDA-MB-453 cells assessed as reduction in ribosomal protein S6 kinase phosphorylation at T389 residue at 100 nM measured within 2 hrs by immunoblot analysis relative to control; assay type: cell-based; how it was run: as §1
mTORC1 (Homo sapiens) [15] = target: T1, mTORC1 (Homo sapiens); test: Inhibition of mTORC1 signalling in human MDA-MB-453 cells assessed as reduction in RPS6 phosphorylation at S235/236 residue at 100 nM measured at 2 hrs by immunoblot analysis; assay type: cell-based; how it was run: as §1
mTORC1 (Homo sapiens) [16] = target: T1, mTORC1 (Homo sapiens); test: Inhibition of mTORC1 signalling in human MDA-MB-453 cells assessed as reduction in RPS6 phosphorylation at S235/236 residue at 100 nM measured at 6 hrs by immunoblot analysis relative to control; assay type: cell-based; how it was run: as §1
mTORC1 (Homo sapiens) [17] = target: T1, mTORC1 (Homo sapiens); test: Inhibition of mTORC1 signalling in human MDA-MB-453 cells assessed as induction of AKT phosphorylation at S473 residue at 100 nM measured within 18 hrs by immunoblot analysis relative to control; assay type: cell-based; how it was run: as §1
mTORC1 (Homo sapiens) [18] = target: T1, mTORC1 (Homo sapiens); test: Inhibition of mTORC1 signalling in human MDA-MB-231 cells assessed as reduction in RPS6 phosphorylation at S235/236 residue at 100 nM measured after 2 to 18 hrs by immunoblot analysis relative to control; assay type: cell-based; how it was run: as §1
mTORC1 (Homo sapiens) [19] = target: T1, mTORC1 (Homo sapiens); test: Inhibition of mTORC1 signalling in human MDA-MB-453 cells assessed as reduction in 4E-BP1 phosphorylation at T37/46 residue at 100 nM measured after 2 hrs by immunoblot analysis; assay type: cell-based; how it was run: as §1
mTORC1 (Homo sapiens) [20] = target: T1, mTORC1 (Homo sapiens); test: Inhibition of mTORC1 signalling in human MDA-MB-231 cells assessed as reduction in 4E-BP1 phosphorylation at T37/46 residue at 100 nM measured after 2 hrs by immunoblot analysis; assay type: cell-based; how it was run: as §1
MDA-MB-453 [21] = test: Antiproliferative activity against human MDA-MB-453 cells at 0.01 to 100 nM incubated for 48 hrs by sulforhodamine B assay; assay type: functional, cell-based; how it was run: as §2
SUM185PE [22] = test: Antiproliferative activity against human SUM185PE cells at 0.01 to 100 nM incubated for 48 hrs by sulforhodamine B assay; assay type: functional, cell-based; how it was run: as §2

T1 sequence (Q8N122 whole entry, looked up, other chains not shown): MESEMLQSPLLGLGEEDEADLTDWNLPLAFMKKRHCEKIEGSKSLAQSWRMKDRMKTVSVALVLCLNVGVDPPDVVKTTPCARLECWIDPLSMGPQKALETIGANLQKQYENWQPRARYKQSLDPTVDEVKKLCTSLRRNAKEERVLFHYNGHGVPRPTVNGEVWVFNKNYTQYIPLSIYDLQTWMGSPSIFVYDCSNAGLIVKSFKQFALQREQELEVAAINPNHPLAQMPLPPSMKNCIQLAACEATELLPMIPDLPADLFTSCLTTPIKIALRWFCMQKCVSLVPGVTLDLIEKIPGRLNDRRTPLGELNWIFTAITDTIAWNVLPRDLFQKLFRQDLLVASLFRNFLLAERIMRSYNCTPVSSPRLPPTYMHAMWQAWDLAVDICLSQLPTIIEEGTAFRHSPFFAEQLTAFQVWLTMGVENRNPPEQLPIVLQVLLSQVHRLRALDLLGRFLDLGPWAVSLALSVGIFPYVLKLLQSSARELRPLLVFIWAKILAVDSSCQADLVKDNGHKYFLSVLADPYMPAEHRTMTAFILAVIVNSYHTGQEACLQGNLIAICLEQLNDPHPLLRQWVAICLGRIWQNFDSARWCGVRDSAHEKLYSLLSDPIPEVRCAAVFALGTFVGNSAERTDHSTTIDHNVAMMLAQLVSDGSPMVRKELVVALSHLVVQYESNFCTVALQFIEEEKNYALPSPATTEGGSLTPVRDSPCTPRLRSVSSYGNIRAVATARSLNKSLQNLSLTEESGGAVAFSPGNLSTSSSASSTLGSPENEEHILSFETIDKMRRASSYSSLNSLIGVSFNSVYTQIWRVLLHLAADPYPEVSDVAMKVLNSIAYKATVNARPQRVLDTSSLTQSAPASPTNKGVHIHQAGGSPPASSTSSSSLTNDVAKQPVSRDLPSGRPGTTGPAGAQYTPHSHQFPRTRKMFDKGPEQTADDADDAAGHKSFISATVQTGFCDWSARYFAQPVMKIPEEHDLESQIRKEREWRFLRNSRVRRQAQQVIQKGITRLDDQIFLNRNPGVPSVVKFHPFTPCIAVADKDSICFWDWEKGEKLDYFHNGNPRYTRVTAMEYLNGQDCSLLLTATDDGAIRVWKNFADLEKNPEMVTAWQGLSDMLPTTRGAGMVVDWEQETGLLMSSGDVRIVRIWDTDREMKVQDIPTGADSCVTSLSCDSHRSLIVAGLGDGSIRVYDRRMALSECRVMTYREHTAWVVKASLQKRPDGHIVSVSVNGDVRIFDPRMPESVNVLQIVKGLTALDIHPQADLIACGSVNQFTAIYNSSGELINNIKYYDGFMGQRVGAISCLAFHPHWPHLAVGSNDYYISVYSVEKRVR
T1 sequence (Q9BVC4 whole entry, looked up, other chains not shown): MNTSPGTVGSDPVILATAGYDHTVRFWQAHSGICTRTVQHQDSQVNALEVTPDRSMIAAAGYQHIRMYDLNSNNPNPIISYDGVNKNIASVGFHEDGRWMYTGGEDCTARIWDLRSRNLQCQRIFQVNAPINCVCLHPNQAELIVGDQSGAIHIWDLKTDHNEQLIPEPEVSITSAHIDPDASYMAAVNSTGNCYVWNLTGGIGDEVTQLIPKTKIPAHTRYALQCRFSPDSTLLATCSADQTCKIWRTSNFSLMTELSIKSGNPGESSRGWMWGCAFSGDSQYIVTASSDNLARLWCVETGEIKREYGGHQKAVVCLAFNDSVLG

CCC(=O)C[C@@H](O)C[C@@H](C)C[C@H](NC(=O)[C@@H]1C[C@H](C)CN1C(=O)/C=C/[C@@H](C)CC)C(=O)N[C@H](C(=O)NC(C)(C)C(=O)N[C@@H](CC(C)C)C(=O)N[C@@H](CC(C)C)C(=O)NC(C)(C)C(=O)NC(C)(C)C(=O)NCCC(=O)N[C@@H](C)CNC)[C@H](O)C(C)C ({Hexenoyl(2E,4S-Me)}-[Pro(4S-Me)][X1][Leu(3R-OH)][Aib]LL[Aib][Aib][βAla]-{NH((S)CH(CH3)CH2NHMe)})
inhibition (mTORC1 (Homo sapiens) [1]): inactive | inhibition (mTORC1 (Homo sapiens) [2]): inactive | Activity (MDA-MB-453 [3]): Active | Activity (SUM185PE [4]): Active | Activity (HCC1937 [5]): inactive | Activity (HCC1806 [6]): inactive | Activity (BT-549 [7]): inactive | Activity (MDA-MB-231 [8]): inactive | Activity (HCC1937 [9]): Active | Activity (MDA-MB-453 [10]): Active | Activity (HCC1806 [11]): Active | Activity (MDA-MB-231 [12]): Active | Activity (BT-549 [13]): Active | inhibition (mTORC1 (Homo sapiens) [14]): 100% | inhibition (mTORC1 (Homo sapiens) [15]): Active | inhibition (mTORC1 (Homo sapiens) [16]): 100% | inhibition (mTORC1 (Homo sapiens) [17]): Active | inhibition (mTORC1 (Homo sapiens) [18]): inactive | inhibition (mTORC1 (Homo sapiens) [19]): Active | inhibition (mTORC1 (Homo sapiens) [20]): inactive | inhibition (MDA-MB-453 [21]): Active | inhibition (SUM185PE [22]): Active
